Reference: ChEMBL document CHEMBL4257584, “Sterol 14α-Demethylase Structure-Based Optimization of Drug Candidates for Human Infections with the Protozoan Trypanosomatidae” (J Med Chem, 2018)
Active and inactive are the calls of the source. No cut-off for these calls is given here.

Key:
[1] = Drug uptake in BALB/c mouse liver at 25 mg/kg, po via gavage measured after 4 hrs post dose by […]; assay type: ADME, organism-based; conditions: read-out: Drug uptake
Summary of the method: (§1)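 BALB/c mice get a single oral gavage dose of 25 mg/kg; tissues are collected 4 h post-dose. About 100 mg tissue is diluted 5-fold in PBS and homogenized. Homogenate is extracted as for plasma (ketoconazole internal standard, acetonitrile extraction) and quantified by HPLC-UV at 291 nm, 0.1 μM detection limit, n=2.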

Mus musculus [2] = experiment: Toxicity in Swiss Webster mouse assessed as alteration in body to organ ratio at 200 mg/kg, po administered as single dose measured after 48 hrs; assay type: organism-based; conditions: in vivo
Summary of the method: (§2)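 Swiss Webster mice (21–23 g, n=3) get a single oral 200 mg/kg dose, given as in the PK study. They are inspected for toxic and sub-toxic signs per OECD guidelines (behaviour, motility, neurological state, skin, fur), and body weight is tracked 0–48 h. At 48 h, mice are euthanized and organ weights are normalized to body weight. Blood is taken for haematology and plasma biochemistry.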

[3] = Drug uptake in BALB/c mouse lungs at 25 mg/kg, po via gavage measured after 4 hrs post dose by […]; assay type: ADME, organism-based, Lung; conditions: read-out: Drug uptake; summary of the method: as §1
[4] = Drug uptake in BALB/c mouse blood at 25 mg/kg, po via gavage measured after 4 hrs post dose by […]; assay type: ADME, organism-based; conditions: read-out: Drug uptake; summary of the method: as §1
[5] = Maximum plasma concentration in BALB/c mouse at 25 mg/kg, po via gavage by […]; assay type: ADME, organism-based; parameters: dose 25 mg/kg, route oral
Summary of the method: (§3)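 Single oral gavage dose of 25 mg/kg in BALB/c mice; blood sampled at 1, 2, 4, 6, 10, 16, 24 h. Plasma is diluted in PBS with ketoconazole internal standard, extracted with 80% acetonitrile, dried and redissolved. Analysed by reversed-phase HPLC with UV at 291/250 nm, 0.1 μM detection limit. Lifetime is time until undetectable.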

[6] = Hepatic clearance in CD1 mouse liver microsomes at 1 uM preincubated for 5 mins followed by NADPH addition and measured after 45 mins by LC/MS/MS analysis; assay type: ADME, microsome
Mus musculus [7] = experiment: Toxicity in Swiss Webster mouse assessed as effect on kidney weight at 200 mg/kg, po administered as single dose measured after 48 hrs; assay type: organism-based; conditions: in vivo; summary of the method: as §2
Mus musculus [8] = experiment: Toxicity in Swiss Webster mouse assessed as effect on animal behavior at 200 mg/kg, po administered as single dose measured after 48 hrs; assay type: organism-based; conditions: in vivo; summary of the method: as §2
[9] = molecular target: Sterol 14-alpha demethylase (Trypanosoma cruzi (strain CL Brener), UniProt Q7Z1V1); experiment: Binding affinity to Trypanosoma cruzi Y CYP51A expressed in Escherichia coli
Summary of the method: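 Recombinant CYP51A from Y strain T. cruzi, expressed in E. coli and purified, titrated spectrally at 0.5 μM P450 in 5 cm path cuvettes with ligand over 0.1–1 μM. Type of absorbance change in difference spectra Δ(A430-A411) plotted against ligand concentration. Apparent Kd obtained by fitting to the Morrison quadratic tight-binding equation by nonlinear regression.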

Mus musculus [10] = experiment: Toxicity in Swiss Webster mouse assessed as effect on spleen weight at 200 mg/kg, po administered as single dose measured after 48 hrs; assay type: organism-based; conditions: in vivo; summary of the method: as §2
[11] = Drug uptake in BALB/c mouse brain at 25 mg/kg, po via gavage measured after 4 hrs post dose by […]; assay type: ADME, organism-based; conditions: read-out: Drug uptake; summary of the method: as §1
Mus musculus [12] = experiment: Toxicity in Swiss Webster mouse assessed as effect on body weight at 200 mg/kg, po administered as single dose measured after 48 hrs; assay type: organism-based; conditions: in vivo; summary of the method: as §2
[13] = molecular target: Putative lanosterol 14-alpha-demethylase (Leishmania infantum) (UniProt A2TEF2); experiment: Inhibition of Leishmania infantum CYP51 expressed in Escherichia coli using [3-3H]-obtusifoliol as substrate after 60 mins by LC-MS analysis
Summary of the method: (§4)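 Reconstituted reaction: 1 μM purified CYP51, 2 μM T. brucei NADPH-P450 reductase, 100 μM dilauroylphosphatidylcholine, isocitrate dehydrogenase/isocitrate regeneration, 50 mM K phosphate pH 7.2, 10% glycerol. [3-3H]sterol substrate at 50 μM final (eburicol for T. cruzi; obtusifoliol for T. brucei and L. infantum) with inhibitor at 1.1 μM final. Preincubate 60 s at 37 °C, start with 100 μM NADPH, run 60 min, EtOAc extraction. Gives % inhibition of 14α-demethylation, triplicate, mean ± SD.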

[14] = Drug uptake in BALB/c mouse heart at 25 mg/kg, po via gavage measured after 4 hrs post dose by […]; assay type: ADME, organism-based; conditions: read-out: Drug uptake; summary of the method: as §1
[15] = Drug uptake in BALB/c mouse spleen at 25 mg/kg, po via gavage measured after 4 hrs post dose by […]; assay type: ADME, organism-based; conditions: read-out: Drug uptake; summary of the method: as §1
[16] = Intrinsic clearance in CD1 mouse liver microsomes at 1 uM preincubated for 5 mins followed by NADPH addition and measured after 45 mins by LC/MS/MS analysis; assay type: ADME, microsome; conditions: read-out: CLH
Trypanosoma cruzi [17] = experiment: Antiparasitic activity against GFP-expressing Trypanosoma cruzi Tulahuen amastigote formss infected in cardiomyocytes assessed as reduction in rate of parasite multiplication within infected cardiomyocytes measured at 72 hrs post infection by fluorescence microscopy; assay type: functional, organism-based
Summary of the method: (§5)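 GFP-expressing trypomastigotes (Tulahuen or Y strain) infect cardiomyocyte monolayers at 10 parasites per cell, in DMEM + 10% FBS. Unbound parasites are washed off. At 24 h of infection, inhibitors at 0.5–25 nM in DMSO/DMEM are added and cultured 48 h. Read-out is at 72 h post-infection as GFP fluorescence (RFU) after PBS wash; microscopy uses paraformaldehyde fixation, DAPI and phalloidin stain. Triplicate.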

Mus musculus [18] = experiment: Toxicity in Swiss Webster mouse assessed as effect on motility at 200 mg/kg, po administered as single dose measured after 48 hrs; assay type: organism-based; conditions: in vivo; summary of the method: as §2
[19] = Plasma concentration in BALB/c mouse assessed as time until the compound becomes undetectable at 25 mg/kg, po via gavage […]; assay type: ADME, organism-based; conditions: in vivo; summary of the method: as §3
Mus musculus [20] = experiment: Toxicity in Swiss Webster mouse assessed as effect on fur profile at 200 mg/kg, po administered as single dose measured after 48 hrs; assay type: organism-based; conditions: in vivo; summary of the method: as §2
Mus musculus [21] = experiment: Toxicity in Swiss Webster mouse assessed as effect on heart weight at 200 mg/kg, po administered as single dose measured after 48 hrs; assay type: organism-based; conditions: in vivo; summary of the method: as §2
Mus musculus [22] = experiment: Toxicity in Swiss Webster mouse assessed as effect on biochemical plasma parameters at 200 mg/kg, po administered as single dose measured after 48 hrs; assay type: organism-based; conditions: in vivo; summary of the method: as §2
[23] = molecular target: Lanosterol 14-alpha-demethylase (Trypanosoma brucei brucei (strain 927/4 GUTat10.1)) (UniProt Q385E8); experiment: Inhibition of Trypanosoma brucei […] CYP51 expressed in Escherichia coli using [3-3H]-obtusifoliol as substrate after 60 mins by LC-MS analysis; summary of the method: as §4
Mus musculus [24] = experiment: Toxicity in Swiss Webster mouse assessed as effect on skin at 200 mg/kg, po administered as single dose measured after 48 hrs; assay type: organism-based; conditions: in vivo; summary of the method: as §2
Mus musculus [25] = experiment: Toxicity in Swiss Webster mouse at 200 mg/kg, po administered as single dose measured after 48 hrs measured at 48 hrs post dose; assay type: organism-based; conditions: in vivo; summary of the method: as §2
[26] = molecular target: Sterol 14-alpha demethylase (Trypanosoma cruzi (strain CL Brener)) (UniProt Q7Z1V1); experiment: Inhibition of Trypanosoma cruzi Y CYP51 expressed in Escherichia coli using [3-3H]-eburicol as substrate after 60 mins by LC-MS analysis; summary of the method: as §4
[27] = molecular target: Putative lanosterol 14-alpha-demethylase (Leishmania infantum, UniProt A2TEF2); experiment: Binding affinity to Leishmania infantum CYP51 expressed in Escherichia coli
Summary of the method: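 Purified E. coli-expressed L. infantum CYP51 at 0.5 μM is titrated with ligand at 0.1–1 μM in 5 cm path cuvettes. Difference-spectrum absorbance change Δ(A430−A411) is plotted against ligand concentration. Apparent Kd comes from a Morrison (quadratic) tight-binding fit by nonlinear regression.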

Mus musculus [28] = experiment: Toxicity in Swiss Webster mouse assessed as effect on lung weight at 200 mg/kg, po administered as single dose measured after 48 hrs; assay type: organism-based; conditions: in vivo; summary of the method: as §2
Mus musculus [29] = experiment: Toxicity in Swiss Webster mouse assessed as effect on neurological conditions at 200 mg/kg, po administered as single dose measured after 48 hrs; assay type: organism-based; conditions: in vivo; summary of the method: as §2
Trypanosoma cruzi [30] = experiment: Antiparasitic activity against GFP-expressing Trypanosoma cruzi Y amastigote formss infected in cardiomyocytes assessed as reduction in rate of parasite multiplication within infected cardiomyocytes measured at 72 hrs post infection by fluorescence microscopy; assay type: functional, organism-based; summary of the method: as §5
Mus musculus [31] = experiment: Toxicity in Swiss Webster mouse assessed as effect on liver weight at 200 mg/kg, po administered as single dose measured after 48 hrs; assay type: organism-based; conditions: in vivo; summary of the method: as §2

Chain of Sterol 14-alpha demethylase (Q7Z1V1 whole entry): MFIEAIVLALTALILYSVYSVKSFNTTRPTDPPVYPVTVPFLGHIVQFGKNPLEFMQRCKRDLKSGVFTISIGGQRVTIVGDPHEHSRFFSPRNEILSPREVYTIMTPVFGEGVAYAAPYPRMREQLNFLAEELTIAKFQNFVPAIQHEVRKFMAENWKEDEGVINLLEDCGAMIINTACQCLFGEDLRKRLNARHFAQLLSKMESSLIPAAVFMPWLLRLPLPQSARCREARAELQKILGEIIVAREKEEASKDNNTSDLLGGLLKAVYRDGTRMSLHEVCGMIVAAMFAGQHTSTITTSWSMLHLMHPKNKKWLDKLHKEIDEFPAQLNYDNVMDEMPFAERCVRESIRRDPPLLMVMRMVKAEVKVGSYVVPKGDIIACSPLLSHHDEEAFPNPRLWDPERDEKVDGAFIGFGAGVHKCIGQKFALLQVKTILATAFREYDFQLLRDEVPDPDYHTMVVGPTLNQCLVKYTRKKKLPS
Chain of Sterol 14-alpha demethylase (Trypanosoma cruzi (strain CL Brener)) (Q7Z1V1 whole entry, looked up): as the sequence (Q7Z1V1 whole entry) above
Chain of Lanosterol 14-alpha-demethylase (Trypanosoma brucei brucei (strain 927/4 GUTat10.1)) (Q385E8 1-481): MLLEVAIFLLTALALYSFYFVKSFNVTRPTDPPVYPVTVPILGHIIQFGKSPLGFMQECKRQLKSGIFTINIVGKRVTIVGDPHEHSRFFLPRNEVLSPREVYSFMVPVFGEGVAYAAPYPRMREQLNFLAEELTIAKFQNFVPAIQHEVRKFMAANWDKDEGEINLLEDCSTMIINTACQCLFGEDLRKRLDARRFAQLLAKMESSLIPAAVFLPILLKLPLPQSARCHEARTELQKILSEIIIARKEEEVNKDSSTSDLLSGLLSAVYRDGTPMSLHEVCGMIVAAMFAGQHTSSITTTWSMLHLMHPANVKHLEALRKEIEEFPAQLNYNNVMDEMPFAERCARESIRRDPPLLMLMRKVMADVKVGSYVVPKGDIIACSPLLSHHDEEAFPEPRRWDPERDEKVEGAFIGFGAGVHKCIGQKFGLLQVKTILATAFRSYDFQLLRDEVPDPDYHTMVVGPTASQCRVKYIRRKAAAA
Chain of Putative lanosterol 14-alpha-demethylase (Leishmania infantum) (A2TEF2 1-480): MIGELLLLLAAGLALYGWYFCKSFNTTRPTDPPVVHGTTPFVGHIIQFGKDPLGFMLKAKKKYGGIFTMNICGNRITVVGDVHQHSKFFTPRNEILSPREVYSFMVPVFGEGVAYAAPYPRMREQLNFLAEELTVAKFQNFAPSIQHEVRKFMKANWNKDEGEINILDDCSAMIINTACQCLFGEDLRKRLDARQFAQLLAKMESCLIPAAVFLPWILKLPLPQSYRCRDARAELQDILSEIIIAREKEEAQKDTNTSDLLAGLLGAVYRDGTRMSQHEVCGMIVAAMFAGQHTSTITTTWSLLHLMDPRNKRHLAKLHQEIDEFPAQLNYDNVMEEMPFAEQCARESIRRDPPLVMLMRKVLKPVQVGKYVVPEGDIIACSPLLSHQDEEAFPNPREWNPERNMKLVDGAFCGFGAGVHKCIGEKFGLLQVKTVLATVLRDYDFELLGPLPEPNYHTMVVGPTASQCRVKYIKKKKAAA
Chain of Putative lanosterol 14-alpha-demethylase (A2TEF2 whole entry): as the sequence (A2TEF2 1-480) above

O=C(N[C@@H](Cn1ccnc1)c1ccc(Cl)cc1Cl)c1ccc(-c2nnc(-c3ccc(F)c(F)c3)o2)cc1
concentration at 4 h [1]: 38 µM | Activity (Mus musculus [2]): Non-Toxic | concentration at 4 h [3]: 46 µM | concentration at 4 h [4]: 36 µM | Cmax [5]: 38 µM | CLhep predicted at 1 µM [6]: 34.5 mL/min/kg | Activity (Mus musculus [7]): Non-Toxic | Activity (Mus musculus [8]): Non-Toxic | Kd [9]: 4.2 nM | Activity (Mus musculus [10]): Non-Toxic | concentration at 4 h [11]: 8 µM | Activity (Mus musculus [12]): Non-Toxic | inhibition [13]: Active | concentration at 4 h [14]: 36 µM | concentration at 4 h [15]: 28 µM | CLint scaled at 1 µM [16]: 55.8 mL/min/kg | EC50 (Trypanosoma cruzi [17]): 1.6 nM | Activity (Mus musculus [18]): Non-Toxic | Time [19]: 16 h | Activity (Mus musculus [20]): Non-Toxic | Activity (Mus musculus [21]): Non-Toxic | Activity (Mus musculus [22]): Non-Toxic | inhibition [23]: Active | Activity (Mus musculus [24]): Non-Toxic | NOAEL (Mus musculus [25]): > 200 mg/kg | inhibition [26]: Active | Kd [27]: 1.7 nM | Activity (Mus musculus [28]): Non-Toxic | Activity (Mus musculus [29]): Non-Toxic | EC50 (Trypanosoma cruzi [30]): 3 nM | Activity (Mus musculus [31]): Non-Toxic
